Where “and” joins values, the source holds several entries; their conditions need not be identical. Identical values can stand only once.

Data set [1] can be described thus: Pharmacokinetic Parameter t1/2 was reported for Protein Tyrosine Phosphatase 1B. In kind it is ADME, organism-based. The conditions noted are these: in vivo.
Data set [2] deals with Receptor-type tyrosine-protein phosphatase alpha (Homo sapiens, UniProt P18433). The data set is described as follows: Inhibitory effect against human Protein-tyrosine phosphatase alpha (PTPalpha) using p-nitrophenyl phosphate substrate at a pH 7.0. In outline: (§1)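 Ki from pNPP hydrolysis assays at pH 7 with recombinant PTPs (CD45, LAR, PTPα).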
Data set [3] can be described thus: Pharmacokinetic Parameter clearance was reported for Protein Tyrosine Phosphatase 1B. The conditions noted are these: in vivo. In kind it is ADME, organism-based.
Data set [4] in a line: Oral bioavailability. In kind it is ADME, organism-based. The conditions noted are these: eutheria, in vivo, read-out: f (po).
A short description of data set [5]: Pharmacokinetic Parameter Vss was reported for Protein Tyrosine Phosphatase 1B. The format is ADME, organism-based. The note with it: in vivo; read-out: Vss.
In data set [6] the target is T1, Receptor-type tyrosine-protein phosphatase C (Homo sapiens, UniProt P08575).
T1 sequence (P08575 whole entry): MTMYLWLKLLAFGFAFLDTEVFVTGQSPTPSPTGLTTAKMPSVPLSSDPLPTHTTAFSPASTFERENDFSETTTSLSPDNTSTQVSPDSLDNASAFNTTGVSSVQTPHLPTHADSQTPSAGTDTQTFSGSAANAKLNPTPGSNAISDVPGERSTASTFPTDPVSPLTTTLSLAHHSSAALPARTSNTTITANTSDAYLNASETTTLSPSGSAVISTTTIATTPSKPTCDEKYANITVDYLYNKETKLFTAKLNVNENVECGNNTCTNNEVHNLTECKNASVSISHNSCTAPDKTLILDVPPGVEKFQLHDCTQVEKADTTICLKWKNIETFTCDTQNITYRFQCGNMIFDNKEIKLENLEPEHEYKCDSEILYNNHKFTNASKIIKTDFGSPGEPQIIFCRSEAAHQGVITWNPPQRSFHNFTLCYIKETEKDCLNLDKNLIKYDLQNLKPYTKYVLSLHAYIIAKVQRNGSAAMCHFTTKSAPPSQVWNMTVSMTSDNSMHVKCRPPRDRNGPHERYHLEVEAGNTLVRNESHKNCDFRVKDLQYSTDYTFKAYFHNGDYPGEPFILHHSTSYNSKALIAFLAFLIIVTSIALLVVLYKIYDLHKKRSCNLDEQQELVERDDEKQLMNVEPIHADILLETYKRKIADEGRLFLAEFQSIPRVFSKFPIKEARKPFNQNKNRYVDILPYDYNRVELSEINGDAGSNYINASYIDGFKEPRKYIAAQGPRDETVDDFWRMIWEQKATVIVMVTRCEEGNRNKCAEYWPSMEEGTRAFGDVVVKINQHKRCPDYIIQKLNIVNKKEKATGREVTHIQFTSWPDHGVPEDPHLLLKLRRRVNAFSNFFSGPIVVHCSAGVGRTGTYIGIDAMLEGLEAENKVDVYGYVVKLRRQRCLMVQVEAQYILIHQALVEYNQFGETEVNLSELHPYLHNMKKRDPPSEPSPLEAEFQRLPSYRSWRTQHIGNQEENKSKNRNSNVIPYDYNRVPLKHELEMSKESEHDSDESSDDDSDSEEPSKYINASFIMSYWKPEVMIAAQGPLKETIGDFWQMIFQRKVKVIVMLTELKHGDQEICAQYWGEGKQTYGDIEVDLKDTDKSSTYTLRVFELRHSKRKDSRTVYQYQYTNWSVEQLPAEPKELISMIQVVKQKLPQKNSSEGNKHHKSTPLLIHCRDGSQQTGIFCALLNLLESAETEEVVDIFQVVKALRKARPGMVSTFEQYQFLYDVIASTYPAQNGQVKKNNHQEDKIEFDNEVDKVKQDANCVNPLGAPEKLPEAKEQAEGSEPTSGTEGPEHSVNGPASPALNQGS
As to the kind of experiment: Inhibitory effect against human CD45 tyrosine phosphatase using p-nitrophenyl phosphate substrate at a pH 7.0. The method, boiled down: as §1

For data set [7], the target named is T2, Tyrosine-protein phosphatase non-receptor type 1 (Homo sapiens, UniProt P18031).
T2 sequence (P18031 whole entry): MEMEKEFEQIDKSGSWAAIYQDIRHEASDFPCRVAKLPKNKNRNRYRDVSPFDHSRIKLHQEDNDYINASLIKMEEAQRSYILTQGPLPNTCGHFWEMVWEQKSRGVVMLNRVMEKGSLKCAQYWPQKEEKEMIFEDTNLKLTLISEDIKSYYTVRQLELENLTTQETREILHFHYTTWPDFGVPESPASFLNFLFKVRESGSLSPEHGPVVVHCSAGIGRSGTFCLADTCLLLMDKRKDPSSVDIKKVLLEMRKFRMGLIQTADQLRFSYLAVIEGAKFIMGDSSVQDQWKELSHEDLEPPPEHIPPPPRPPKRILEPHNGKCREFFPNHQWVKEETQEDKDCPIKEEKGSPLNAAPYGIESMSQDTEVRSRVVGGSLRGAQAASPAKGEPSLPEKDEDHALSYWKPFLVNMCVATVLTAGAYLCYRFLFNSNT
As to the kind of experiment: Inhibitory effect against recombinant human protein-tyrosine phosphatase 1B (PTP1B), using p-nitrophenyl phosphate substrate at pH 5.5.

In data set [8] the target is Receptor-type tyrosine-protein phosphatase F (Homo sapiens, UniProt P10586). As to the kind of experiment: Inhibitory effect against human Protein-tyrosine phosphatase Lar using p-nitrophenyl phosphate substrate at a pH 7.0. In outline:
as §1

The target in data set [9] is T2, Tyrosine-protein phosphatase non-receptor type 1. The data set is described as follows: Inhibition of human recombinant Protein-tyrosine phosphatase 1B. In outline:
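Enzyme is a soluble recombinant human PTP1B (residues 1–321). Ki is measured at pH 5.5 with p-nitrophenyl phosphate (pNPP) as substrate.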

The target of data set [10] is T3, Tyrosine-protein phosphatase non-receptor type 2 (Homo sapiens, UniProt P17706).
T3 sequence (P17706 whole entry): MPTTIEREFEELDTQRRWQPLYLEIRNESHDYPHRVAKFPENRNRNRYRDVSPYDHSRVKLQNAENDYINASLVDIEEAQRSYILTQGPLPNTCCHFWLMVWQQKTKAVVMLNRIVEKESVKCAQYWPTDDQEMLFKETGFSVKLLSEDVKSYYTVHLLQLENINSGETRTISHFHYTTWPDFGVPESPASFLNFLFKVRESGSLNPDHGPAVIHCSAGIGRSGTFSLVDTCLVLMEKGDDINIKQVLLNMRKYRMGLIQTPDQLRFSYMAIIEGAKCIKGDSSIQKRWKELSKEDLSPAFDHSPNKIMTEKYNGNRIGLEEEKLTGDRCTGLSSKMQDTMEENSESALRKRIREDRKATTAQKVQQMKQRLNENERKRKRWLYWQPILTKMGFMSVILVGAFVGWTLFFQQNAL
As to the kind of experiment: Inhibitory effect against inhibitory effect against T cell protein tyrosine phosphatase (TC-PTP) using p-nitrophenyl phosphate as substrate at pH 7.0. The method, boiled down:
(§2)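 Ki from a pNPP hydrolysis assay with recombinant TC-PTP, run at pH 7.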

For data set [11], the target named is T3, Tyrosine-protein phosphatase non-receptor type 2. The data set is described as follows: Inhibition of T cell protein tyrosine phosphatase (TC-PTP) at pH 7.0. In kind it is single protein. In outline:
as §2

The nature of data set [12]: Pharmacokinetic Parameter half life was reported for Protein Tyrosine Phosphatase 1B. The note with it: in vivo. In kind it is ADME, organism-based.

Receptor-type tyrosine-protein phosphatase F, sequence (P10586 whole entry): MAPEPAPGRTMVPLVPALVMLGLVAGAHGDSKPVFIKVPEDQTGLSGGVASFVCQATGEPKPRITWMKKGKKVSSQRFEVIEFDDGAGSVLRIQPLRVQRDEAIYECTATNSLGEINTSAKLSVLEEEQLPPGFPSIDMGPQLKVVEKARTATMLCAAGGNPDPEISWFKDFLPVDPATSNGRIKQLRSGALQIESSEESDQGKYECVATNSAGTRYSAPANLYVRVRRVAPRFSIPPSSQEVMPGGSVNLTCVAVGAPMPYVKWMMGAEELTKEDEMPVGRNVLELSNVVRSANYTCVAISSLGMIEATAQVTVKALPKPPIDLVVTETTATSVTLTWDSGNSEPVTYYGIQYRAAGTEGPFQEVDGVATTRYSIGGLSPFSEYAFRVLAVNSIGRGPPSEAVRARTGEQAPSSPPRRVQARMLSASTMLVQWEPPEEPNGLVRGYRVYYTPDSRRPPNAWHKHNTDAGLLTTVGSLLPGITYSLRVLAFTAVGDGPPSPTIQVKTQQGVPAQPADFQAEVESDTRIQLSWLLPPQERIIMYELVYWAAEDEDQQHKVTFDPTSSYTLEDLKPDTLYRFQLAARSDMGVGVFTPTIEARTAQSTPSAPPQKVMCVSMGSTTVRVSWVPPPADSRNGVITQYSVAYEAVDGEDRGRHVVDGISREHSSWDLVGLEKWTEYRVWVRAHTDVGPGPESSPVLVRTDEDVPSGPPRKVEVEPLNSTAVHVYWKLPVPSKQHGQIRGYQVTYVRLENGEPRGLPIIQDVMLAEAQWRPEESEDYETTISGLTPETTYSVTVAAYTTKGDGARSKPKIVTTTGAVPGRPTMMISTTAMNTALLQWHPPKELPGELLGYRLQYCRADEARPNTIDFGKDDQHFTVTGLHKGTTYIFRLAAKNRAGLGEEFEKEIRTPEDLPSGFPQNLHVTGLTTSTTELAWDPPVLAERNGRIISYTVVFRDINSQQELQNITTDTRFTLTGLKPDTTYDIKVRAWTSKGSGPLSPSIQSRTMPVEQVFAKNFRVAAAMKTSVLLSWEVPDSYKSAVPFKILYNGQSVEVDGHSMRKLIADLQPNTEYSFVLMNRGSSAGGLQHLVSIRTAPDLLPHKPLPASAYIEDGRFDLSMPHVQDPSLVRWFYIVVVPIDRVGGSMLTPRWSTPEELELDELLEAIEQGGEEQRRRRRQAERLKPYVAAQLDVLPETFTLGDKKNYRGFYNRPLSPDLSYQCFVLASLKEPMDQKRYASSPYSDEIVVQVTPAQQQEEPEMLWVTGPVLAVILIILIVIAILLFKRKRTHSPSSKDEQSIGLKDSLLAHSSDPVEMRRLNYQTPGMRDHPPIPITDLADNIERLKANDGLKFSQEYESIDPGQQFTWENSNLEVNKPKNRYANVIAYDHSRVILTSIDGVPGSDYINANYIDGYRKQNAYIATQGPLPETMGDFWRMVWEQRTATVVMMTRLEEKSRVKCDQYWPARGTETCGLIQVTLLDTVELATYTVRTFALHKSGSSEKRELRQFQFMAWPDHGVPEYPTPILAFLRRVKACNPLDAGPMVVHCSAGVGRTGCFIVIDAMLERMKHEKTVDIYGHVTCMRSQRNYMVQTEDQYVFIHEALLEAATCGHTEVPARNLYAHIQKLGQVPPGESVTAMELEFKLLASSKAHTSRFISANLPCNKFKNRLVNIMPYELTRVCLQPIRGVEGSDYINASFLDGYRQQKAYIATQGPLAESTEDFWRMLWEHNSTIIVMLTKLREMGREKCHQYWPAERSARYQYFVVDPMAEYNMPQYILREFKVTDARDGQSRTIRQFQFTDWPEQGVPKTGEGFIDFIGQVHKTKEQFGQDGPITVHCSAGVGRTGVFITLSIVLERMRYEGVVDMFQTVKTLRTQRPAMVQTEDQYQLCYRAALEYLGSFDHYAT
Receptor-type tyrosine-protein phosphatase alpha, sequence (P18433 whole entry): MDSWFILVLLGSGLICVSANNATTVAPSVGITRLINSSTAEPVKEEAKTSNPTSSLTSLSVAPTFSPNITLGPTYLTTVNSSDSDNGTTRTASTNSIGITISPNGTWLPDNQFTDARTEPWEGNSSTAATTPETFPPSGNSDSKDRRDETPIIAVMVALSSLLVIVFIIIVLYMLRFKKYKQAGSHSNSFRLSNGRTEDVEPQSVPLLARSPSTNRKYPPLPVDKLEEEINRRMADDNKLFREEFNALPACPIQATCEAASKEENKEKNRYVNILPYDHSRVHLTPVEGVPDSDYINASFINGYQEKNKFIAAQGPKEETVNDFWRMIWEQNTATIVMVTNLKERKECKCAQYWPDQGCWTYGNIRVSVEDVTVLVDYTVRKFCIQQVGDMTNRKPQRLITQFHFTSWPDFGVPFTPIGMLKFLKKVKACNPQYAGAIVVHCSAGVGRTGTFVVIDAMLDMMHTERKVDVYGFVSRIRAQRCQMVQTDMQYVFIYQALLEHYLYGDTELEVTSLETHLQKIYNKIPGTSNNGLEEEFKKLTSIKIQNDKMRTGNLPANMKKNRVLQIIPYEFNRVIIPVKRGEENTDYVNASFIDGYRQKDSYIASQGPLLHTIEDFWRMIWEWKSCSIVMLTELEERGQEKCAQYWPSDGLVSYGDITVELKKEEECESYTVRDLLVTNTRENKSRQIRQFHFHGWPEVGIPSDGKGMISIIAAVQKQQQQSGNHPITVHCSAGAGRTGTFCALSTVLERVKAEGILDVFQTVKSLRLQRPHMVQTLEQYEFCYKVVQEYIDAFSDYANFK

As for `O=C(O)C(=O)Nc1sc2c(c1C(=O)O)CCN(CCc1ccccc1)C2`, in data set [1], the half-life worked out at 2.82 h. Further, the inhibition constant Ki in data set [2] was 2100 µM; in [6], 1400 µM; in data set [7], 0.27 µM; in data set [8], 2100 µM; in data set [9], 3.2 µM and 7.2 µM. In addition, the clearance in data set [3] worked out at 6.4 mL/min/kg. In addition, in data set [4], the bioavailability amounted to 13%. Further, the Vd in data set [5] is 0.9 L/kg.
`O=C(O)C(=O)Nc1sc2c(c1C(=O)O)CCN(Cc1ccc3ccccc3c1)C2`: the inhibitory constant (Ki) in data set [10] was 34 µM; in data set [9] it was 42 µM.
Consider `O=C(O)C(=O)Nc1sc2c(c1C(=O)O)CCNC2`, for which the results for the Ki in data set [11], in [7] and in [9] were 9.4 µM, 0.29 µM and 4.7 µM, respectively. For the same compound, the clearance in data set [3] came to 6.4 mL/min/kg. The bioavailability in data set [4] amounted to 56%. In addition, the Vd in [5] was 0.9 L/kg. The compound also displayed a half-life in [12] of 2.8 h.
